Measured values from ChEMBL document CHEMBL4689842, “EUbOPEN Chemogenomics Library wave 1” (2021).

Tested on: Fibroblast
Assay: Multiplex assay against human fibroblast
Type: toxicity, cell-based
How it was run: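 Live cells were stained at seeding with Hoechst33342, BioTracker Green Microtubule Cytoskeleton Dye, MitoTracker Red and Annexin V Alexa Fluor 680, then imaged on a CQ1 microscope at 37°C and 5% CO2 after compound addition. CellPathfinder machine-learning gating split cells into Hoechst high-intensity objects or normal cells. Normal cells were split into healthy, pyknosed or fragmented nuclei, and pyknosed cells into mitotic or apoptotic. Tubulin, mitochondrial-mass and membrane-permeability phenotypes are per cents of healthy-nucleus cells.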

[1] = 12 h, 1 µM, compound concentration 1 uM, replicate 1
[2] = 12 h, 1 µM, compound concentration 1 uM, replicate 2
[3] = 12 h, 10 µM, compound concentration 10 uM, replicate 1
[4] = 12 h, 10 µM, compound concentration 10 uM, replicate 2
[5] = 24 h, 1 µM, compound concentration 1 uM, replicate 1
[6] = 24 h, 1 µM, compound concentration 1 uM, replicate 2
[7] = 24 h, 10 µM, compound concentration 10 uM, replicate 1
[8] = 24 h, 10 µM, compound concentration 10 uM, replicate 2
[9] = 48 h, 1 µM, compound concentration 1 uM, replicate 1
[10] = 48 h, 1 µM, compound concentration 1 uM, replicate 2
[11] = 48 h, 10 µM, compound concentration 10 uM, replicate 1
[12] = 48 h, 10 µM, compound concentration 10 uM, replicate 2

C[C@@H](NCCCc1cccc(C(F)(F)F)c1)c1cccc2ccccc12.Cl [CINACALCET HYDROCHLORIDE]
Population Apoptotic (%) [1]: 59%
Population Fragmented Nuclei (%) [1]: 22%
Population Healthy Nuclei (%) [1]: 46%
Population Hoechst High Intensity Objects (%) [1]: 16%
Population Membrane Permeable-Phenotype (%) [1]: 12%
Population Mitochondria Different-Phenotype (%) [1]: 14%
Population Mitotic Cells (%) [1]: 40%
Population Normal (%) [1]: 84%
Population Pyknosed Nuclei (%) [1]: 30%
Population Tubulin-Different-Phenotype (%) [1]: 57%
Total Cell Count [1]: 125
Population Apoptotic (%) [2]: 33%
Population Fragmented Nuclei (%) [2]: 10%
Population Healthy Nuclei (%) [2]: 76%
Population Hoechst High Intensity Objects (%) [2]: 9%
Population Membrane Permeable-Phenotype (%) [2]: 11%
Population Mitochondria Different-Phenotype (%) [2]: 22%
Population Mitotic Cells (%) [2]: 66%
Population Normal (%) [2]: 90%
Population Pyknosed Nuclei (%) [2]: 12%
Population Tubulin-Different-Phenotype (%) [2]: 36%
Total Cell Count [2]: 52
Population Apoptotic (%) [3]: 57%
Population Fragmented Nuclei (%) [3]: 33%
Population Healthy Nuclei (%) [3]: 35%
Population Hoechst High Intensity Objects (%) [3]: 11%
Population Membrane Permeable-Phenotype (%) [3]: 4%
Population Mitochondria Different-Phenotype (%) [3]: 73%
Population Mitotic Cells (%) [3]: 42%
Population Normal (%) [3]: 88%
Population Pyknosed Nuclei (%) [3]: 30%
Total Cell Count [3]: 155
Population Apoptotic (%) [4]: 88%
Population Fragmented Nuclei (%) [4]: 20%
Population Healthy Nuclei (%) [4]: 23%
Population Hoechst High Intensity Objects (%) [4]: 7%
Population Membrane Permeable-Phenotype (%) [4]: 33%
Population Mitochondria Different-Phenotype (%) [4]: 93%
Population Mitotic Cells (%) [4]: 11%
Population Normal (%) [4]: 92%
Population Pyknosed Nuclei (%) [4]: 55%
Population Tubulin-Different-Phenotype (%) [4]: 93%
Total Cell Count [4]: 68
Population Apoptotic (%) [5]: 38%
Population Fragmented Nuclei (%) [5]: 25%
Population Healthy Nuclei (%) [5]: 50%
Population Hoechst High Intensity Objects (%) [5]: 15%
Population Membrane Permeable-Phenotype (%) [5]: 16%
Population Mitochondria Different-Phenotype (%) [5]: 12%
Population Mitotic Cells (%) [5]: 61%
Population Normal (%) [5]: 84%
Population Pyknosed Nuclei (%) [5]: 24%
Population Tubulin-Different-Phenotype (%) [5]: 65%
Total Cell Count [5]: 128
Population Apoptotic (%) [6]: 36%
Population Fragmented Nuclei (%) [6]: 8%
Population Healthy Nuclei (%) [6]: 69%
Population Hoechst High Intensity Objects (%) [6]: 7%
Population Membrane Permeable-Phenotype (%) [6]: 5%
Population Mitochondria Different-Phenotype (%) [6]: 26%
Population Mitotic Cells (%) [6]: 63%
Population Normal (%) [6]: 92%
Population Pyknosed Nuclei (%) [6]: 22%
Population Tubulin-Different-Phenotype (%) [6]: 17%
Total Cell Count [6]: 53
Population Apoptotic (%) [7]: 65%
Population Fragmented Nuclei (%) [7]: 35%
Population Healthy Nuclei (%) [7]: 35%
Population Hoechst High Intensity Objects (%) [7]: 11%
Population Membrane Permeable-Phenotype (%) [7]: 10%
Population Mitochondria Different-Phenotype (%) [7]: 71%
Population Mitotic Cells (%) [7]: 34%
Population Normal (%) [7]: 88%
Population Pyknosed Nuclei (%) [7]: 28%
Population Tubulin-Different-Phenotype (%) [7]: 89%
Total Cell Count [7]: 208
Population Apoptotic (%) [8]: 92%
Population Fragmented Nuclei (%) [8]: 15%
Population Healthy Nuclei (%) [8]: 32%
Population Hoechst High Intensity Objects (%) [8]: 24%
Population Membrane Permeable-Phenotype (%) [8]: 52%
Population Mitochondria Different-Phenotype (%) [8]: 88%
Population Mitotic Cells (%) [8]: 7%
Population Normal (%) [8]: 75%
Population Pyknosed Nuclei (%) [8]: 51%
Population Tubulin-Different-Phenotype (%) [8]: 82%
Total Cell Count [8]: 69
Population Apoptotic (%) [9]: 46%
Population Fragmented Nuclei (%) [9]: 33%
Population Healthy Nuclei (%) [9]: 52%
Population Hoechst High Intensity Objects (%) [9]: 19%
Population Membrane Permeable-Phenotype (%) [9]: 16%
Population Mitochondria Different-Phenotype (%) [9]: 5%
Population Mitotic Cells (%) [9]: 53%
Population Normal (%) [9]: 80%
Population Pyknosed Nuclei (%) [9]: 14%
Population Tubulin-Different-Phenotype (%) [9]: 40%
Total Cell Count [9]: 130
Population Apoptotic (%) [10]: 66%
Population Fragmented Nuclei (%) [10]: 50%
Population Healthy Nuclei (%) [10]: 47%
Population Hoechst High Intensity Objects (%) [10]: 10%
Population Membrane Permeable-Phenotype (%) [10]: 15%
Population Mitochondria Different-Phenotype (%) [10]: 4%
Population Mitotic Cells (%) [10]: 33%
Population Normal (%) [10]: 89%
Population Pyknosed Nuclei (%) [10]: 1%
Population Tubulin-Different-Phenotype (%) [10]: 58%
Total Cell Count [10]: 169
Population Apoptotic (%) [11]: 90%
Population Fragmented Nuclei (%) [11]: 42%
Population Healthy Nuclei (%) [11]: 36%
Population Hoechst High Intensity Objects (%) [11]: 13%
Population Membrane Permeable-Phenotype (%) [11]: 5%
Population Mitochondria Different-Phenotype (%) [11]: 68%
Population Mitotic Cells (%) [11]: 10%
Population Normal (%) [11]: 86%
Population Pyknosed Nuclei (%) [11]: 20%
Population Tubulin-Different-Phenotype (%) [11]: 80%
Total Cell Count [11]: 226
Population Apoptotic (%) [12]: 92%
Population Fragmented Nuclei (%) [12]: 35%
Population Healthy Nuclei (%) [12]: 8%
Population Hoechst High Intensity Objects (%) [12]: 23%
Population Membrane Permeable-Phenotype (%) [12]: 25%
Population Mitochondria Different-Phenotype (%) [12]: 25%
Population Mitotic Cells (%) [12]: 7%
Population Normal (%) [12]: 76%
Population Pyknosed Nuclei (%) [12]: 55%
Population Tubulin-Different-Phenotype (%) [12]: 50%
Total Cell Count [12]: 121

CN1CCC[C@@H]1CCO[C@](C)(c1ccccc1)c1ccc(Cl)cc1.O=C(O)/C=C/C(=O)O [CLEMASTINE FUMARATE]
Population Apoptotic (%) [1]: 61%
Population Fragmented Nuclei (%) [1]: 35%
Population Healthy Nuclei (%) [1]: 39%
Population Hoechst High Intensity Objects (%) [1]: 20%
Population Membrane Permeable-Phenotype (%) [1]: 13%
Population Mitochondria Different-Phenotype (%) [1]: 10%
Population Mitotic Cells (%) [1]: 38%
Population Normal (%) [1]: 79%
Population Pyknosed Nuclei (%) [1]: 24%
Population Tubulin-Different-Phenotype (%) [1]: 37%
Total Cell Count [1]: 92
Population Apoptotic (%) [2]: 50%
Population Fragmented Nuclei (%) [2]: 15%
Population Healthy Nuclei (%) [2]: 76%
Population Hoechst High Intensity Objects (%) [2]: 1%
Population Membrane Permeable-Phenotype (%) [2]: 3%
Population Mitochondria Different-Phenotype (%) [2]: 6%
Population Mitotic Cells (%) [2]: 50%
Population Normal (%) [2]: 98%
Population Pyknosed Nuclei (%) [2]: 7%
Population Tubulin-Different-Phenotype (%) [2]: 3%
Total Cell Count [2]: 78
Population Apoptotic (%) [3]: 69%
Population Fragmented Nuclei (%) [3]: 26%
Population Healthy Nuclei (%) [3]: 43%
Population Hoechst High Intensity Objects (%) [3]: 10%
Population Membrane Permeable-Phenotype (%) [3]: 11%
Population Mitochondria Different-Phenotype (%) [3]: 49%
Population Mitotic Cells (%) [3]: 30%
Population Normal (%) [3]: 90%
Population Pyknosed Nuclei (%) [3]: 29%
Population Tubulin-Different-Phenotype (%) [3]: 77%
Total Cell Count [3]: 160
Population Apoptotic (%) [4]: 85%
Population Fragmented Nuclei (%) [4]: 19%
Population Healthy Nuclei (%) [4]: 41%
Population Hoechst High Intensity Objects (%) [4]: 21%
Population Membrane Permeable-Phenotype (%) [4]: 6%
Population Mitochondria Different-Phenotype (%) [4]: 86%
Population Mitotic Cells (%) [4]: 14%
Population Normal (%) [4]: 78%
Population Pyknosed Nuclei (%) [4]: 38%
Population Tubulin-Different-Phenotype (%) [4]: 40%
Total Cell Count [4]: 46
Population Apoptotic (%) [5]: 63%
Population Fragmented Nuclei (%) [5]: 36%
Population Healthy Nuclei (%) [5]: 50%
Population Hoechst High Intensity Objects (%) [5]: 32%
Population Membrane Permeable-Phenotype (%) [5]: 20%
Population Mitochondria Different-Phenotype (%) [5]: 17%
Population Mitotic Cells (%) [5]: 36%
Population Normal (%) [5]: 67%
Population Pyknosed Nuclei (%) [5]: 13%
Population Tubulin-Different-Phenotype (%) [5]: 60%
Total Cell Count [5]: 118
Population Apoptotic (%) [6]: 18%
Population Fragmented Nuclei (%) [6]: 14%
Population Healthy Nuclei (%) [6]: 70%
Population Hoechst High Intensity Objects (%) [6]: 0%
Population Membrane Permeable-Phenotype (%) [6]: 5%
Population Mitochondria Different-Phenotype (%) [6]: 13%
Population Mitotic Cells (%) [6]: 81%
Population Normal (%) [6]: 99%
Population Pyknosed Nuclei (%) [6]: 15%
Population Tubulin-Different-Phenotype (%) [6]: 6%
Total Cell Count [6]: 107
Population Apoptotic (%) [7]: 78%
Population Fragmented Nuclei (%) [7]: 34%
Population Healthy Nuclei (%) [7]: 48%
Population Hoechst High Intensity Objects (%) [7]: 16%
Population Membrane Permeable-Phenotype (%) [7]: 9%
Population Mitochondria Different-Phenotype (%) [7]: 76%
Population Mitotic Cells (%) [7]: 21%
Population Normal (%) [7]: 83%
Population Pyknosed Nuclei (%) [7]: 17%
Population Tubulin-Different-Phenotype (%) [7]: 85%
Total Cell Count [7]: 190
Population Apoptotic (%) [8]: 76%
Population Fragmented Nuclei (%) [8]: 21%
Population Healthy Nuclei (%) [8]: 36%
Population Hoechst High Intensity Objects (%) [8]: 12%
Population Membrane Permeable-Phenotype (%) [8]: 26%
Population Mitochondria Different-Phenotype (%) [8]: 86%
Population Mitotic Cells (%) [8]: 23%
Population Normal (%) [8]: 87%
Population Pyknosed Nuclei (%) [8]: 41%
Population Tubulin-Different-Phenotype (%) [8]: 26%
Total Cell Count [8]: 47
Population Apoptotic (%) [9]: 50%
Population Fragmented Nuclei (%) [9]: 46%
Population Healthy Nuclei (%) [9]: 45%
Population Hoechst High Intensity Objects (%) [9]: 27%
Population Membrane Permeable-Phenotype (%) [9]: 24%
Population Mitochondria Different-Phenotype (%) [9]: 2%
Population Mitotic Cells (%) [9]: 50%
Population Normal (%) [9]: 72%
Population Pyknosed Nuclei (%) [9]: 8%
Population Tubulin-Different-Phenotype (%) [9]: 42%
Total Cell Count [9]: 136
Population Apoptotic (%) [10]: 0%
Population Fragmented Nuclei (%) [10]: 48%
Population Healthy Nuclei (%) [10]: 51%
Population Hoechst High Intensity Objects (%) [10]: 16%
Population Membrane Permeable-Phenotype (%) [10]: 11%
Population Mitochondria Different-Phenotype (%) [10]: 14%
Population Mitotic Cells (%) [10]: 0%
Population Normal (%) [10]: 83%
Population Pyknosed Nuclei (%) [10]: 0%
Population Tubulin-Different-Phenotype (%) [10]: 50%
Total Cell Count [10]: 97
Population Apoptotic (%) [11]: 78%
Population Fragmented Nuclei (%) [11]: 38%
Population Healthy Nuclei (%) [11]: 45%
Population Hoechst High Intensity Objects (%) [11]: 24%
Population Membrane Permeable-Phenotype (%) [11]: 8%
Population Mitochondria Different-Phenotype (%) [11]: 72%
Population Mitotic Cells (%) [11]: 21%
Population Normal (%) [11]: 75%
Population Pyknosed Nuclei (%) [11]: 15%
Population Tubulin-Different-Phenotype (%) [11]: 83%
Total Cell Count [11]: 197
Population Apoptotic (%) [12]: 75%
Population Fragmented Nuclei (%) [12]: 47%
Population Healthy Nuclei (%) [12]: 50%
Population Membrane Permeable-Phenotype (%) [12]: 3%
Population Mitochondria Different-Phenotype (%) [12]: 60%
Population Mitotic Cells (%) [12]: 25%
Population Pyknosed Nuclei (%) [12]: 2%
Population Tubulin-Different-Phenotype (%) [12]: 97%
Total Cell Count [12]: 258
